Measurements reported in ChEMBL document CHEMBL3585272, “Syntheses and Antibacterial Activity of N-Acylated Ciprofloxacin Derivatives Based on the Trimethyl Lock” (ACS Med Chem Lett, 2015).
≈ marks a conversion by molar mass, not a printed value.

What was measured:
Acinetobacter baumannii [1] = assay: Antibacterial activity against Acinetobacter baumannii ATCC 17961 by broth microdilution method; assay type: functional
How it was run: (§1)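 Broth microdilution in Mueller-Hinton broth No.2 (MHII) following CLSI guidelines. The MIC (μM) was read by visual end point. Each compound was tested in triplicate.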

Staphylococcus aureus [2] = assay: Antibacterial activity against Staphylococcus aureus SG511 by broth microdilution method; assay type: functional; how it was run: as §1
Escherichia coli [3] = assay: Antibacterial activity against Escherichia coli DC2 by broth microdilution method; assay type: functional; how it was run: as §1
Escherichia coli [4] = assay: Antibacterial activity against Escherichia coli DC0 by broth microdilution method; assay type: functional; how it was run: as §1
Mycolicibacterium vaccae [5] = assay: Antibacterial activity against Mycobacterium vaccae IMET10670 by broth microdilution method; assay type: functional; how it was run: as §1
Bacillus subtilis [6] = assay: Antibacterial activity against Bacillus subtilis ATCC 6633 by broth microdilution method; assay type: functional; how it was run: as §1
Pseudomonas aeruginosa [7] = assay: Antibacterial activity against wild type Pseudomonas aeruginosa K799 by broth microdilution method; assay type: functional; how it was run: as §1
Micrococcus luteus [8] = assay: Antibacterial activity against Micrococcus luteus ATCC 10240 by broth microdilution method; assay type: functional; how it was run: as §1
Pseudomonas aeruginosa [9] = assay: Antibacterial activity against Pseudomonas aeruginosa K799/61 by broth microdilution method; assay type: functional; how it was run: as §1
[10] = Retention time of the compound in presence of methyl mercaptoacetate in CH3CN/PBS solution at 37 degC incubated for 3 hrs by HPLC method; assay type: physicochemical; settings: buffer
Bacillus subtilis [11] = assay: microbe, parasite or virus in culture; settings: ATCC 6633, 24 h, read-out: DIZ
Staphylococcus aureus [12] = assay: Antibacterial activity against Staphylococcus aureus SG511 at 5 ug/ml incubated for 24 hrs at 37 degC by agar diffusion assay; settings: SG511, 24 h, read-out: DIZ
Bacillus subtilis [13] = assay: microbe, parasite or virus in culture; settings: ATCC 6633, 24 h, read-out: DIZ; remark: listed apart in the source
Acinetobacter baumannii [14] = assay: microbe, parasite or virus in culture; settings: ATCC 17961, 24 h, read-out: DIZ
Acinetobacter baumannii [15] = assay: microbe, parasite or virus in culture; settings: ATCC 17961, 24 h, read-out: DIZ; remark: listed apart in the source
Escherichia coli [16] = assay: Antibacterial activity against Escherichia coli DC0 at 5 ug/ml incubated for 24 hrs at 37 degC by agar diffusion assay; settings: DC0, 24 h, read-out: DIZ
Pseudomonas aeruginosa [17] = assay: microbe, parasite or virus in culture; settings: K799/61, 24 h, read-out: DIZ
Pseudomonas aeruginosa [18] = assay: microbe, parasite or virus in culture; settings: K799, 24 h, read-out: DIZ
Mycolicibacterium vaccae [19] = assay: Antibacterial activity against Mycobacterium vaccae IMET10670 at 5 ug/ml incubated for 44 hrs at 37 degC by agar diffusion assay; assay type: functional; settings: IMET10670, 44 h, read-out: DIZ
How it was run: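 Agar well diffusion with the sample in H2O at 5 μg/mL. 50 μL was added to 9 mm wells in nutrient or Mueller Hinton II agar. Plates were incubated at 37 °C for 24 h, or 44 h for M. vaccae, and inhibition zones were read.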

Pseudomonas aeruginosa [20] = assay: microbe, parasite or virus in culture; settings: K799/61, 24 h, read-out: DIZ; remark: listed apart in the source
Micrococcus luteus [21] = assay: Antibacterial activity against Micrococcus luteus ATCC 10240 at 5 ug/ml incubated for 24 hrs at 37 degC by agar diffusion assay; assay type: functional; settings: ATCC 10240, 24 h, read-out: DIZ
How it was run: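 Agar well diffusion: the drug was dissolved in water and added to 9 mm wells cut in Standard I Nutrient Agar or Mueller Hinton II agar seeded with the strain. Inhibition zone diameters were read after 24 h at 37 °C. Zones were scored as very unclear where the zone boundary was indistinct.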

For CC(C)(C)CC(=O)N1CCN(c2cc3c(cc2F)c(=O)c(C(=O)O)cn3C2CC2)CC1, the MIC (Acinetobacter baumannii [1]) was 25 µM (≈ 10.7 µg/mL), the MIC (Staphylococcus aureus [2]) was 0.4 µM (≈ 0.172 µg/mL) and the MIC (Escherichia coli [3]) was 100 µM (≈ 42.9 µg/mL). For the same compound, the MIC (Escherichia coli [4]) was over 100 µM, the MIC (Mycolicibacterium vaccae [5]) was 2 µM (≈ 0.859 µg/mL) and the MIC (Bacillus subtilis [6]) was under 0.05 µM. For the same compound, the MIC (Pseudomonas aeruginosa [7]) was over 100 µM, the MIC (Micrococcus luteus [8]) was 12.5 µM (≈ 5.37 µg/mL) and the MIC (Pseudomonas aeruginosa [9]) was over 100 µM.
Work on CC1=CC(=O)C(C(C)(C)CC(=O)N2CCN(c3ccccc3)CC2)=C(C)C1=O yielded a Retention_time [10] of 11.1 min.
COC(=O)CSc1c(C)c(O)c(C)c2c1OC(=O)CC2(C)C showed a Retention_time [10] of 9.2 min.
For CC(C)(C)OC(=O)N1CCN(c2cc3c(cc2F)c(=O)c(C(=O)O)cn3C2CC2)CC1, the MIC (Acinetobacter baumannii [1]) was over 100 µM, the MIC (Staphylococcus aureus [2]) was 0.4 µM (≈ 0.173 µg/mL) and the MIC (Escherichia coli [3]) was over 100 µM. For the same compound, the MIC (Escherichia coli [4]) was over 100 µM, the MIC (Mycolicibacterium vaccae [5]) was 2 µM (≈ 0.863 µg/mL) and the MIC (Bacillus subtilis [6]) was under 0.05 µM. For the same compound, the MIC (Pseudomonas aeruginosa [7]) was over 100 µM, the MIC (Micrococcus luteus [8]) was over 100 µM and the MIC (Pseudomonas aeruginosa [9]) was over 100 µM.
Compound O=C(O)c1cn(C2CC2)c2cc(N3CCNCC3)c(F)cc2c1=O [CIPROFLOXACIN] has a zone of inhibition at 1.66 µg/mL (Bacillus subtilis [11]) of 24 mm, an MIC (Acinetobacter baumannii [1]) of 0.24 µM (≈ 0.0795 µg/mL) and a zone of inhibition at 5 µg/mL (Staphylococcus aureus [12]) of 21 mm. It also gave a zone of inhibition at 1.66 µg/mL (Bacillus subtilis [13]) of 20 mm, a zone of inhibition at 5 µg/mL (Acinetobacter baumannii [14]) of 21 mm and an MIC (Staphylococcus aureus [2]) of 0.47 µM (≈ 0.156 µg/mL). It also gave a zone of inhibition at 5 µg/mL (Acinetobacter baumannii [15]) of 18 mm, an MIC (Escherichia coli [3]) of 0.24 µM (≈ 0.0795 µg/mL) and an MIC (Escherichia coli [4]) of 0.47 µM (≈ 0.156 µg/mL). For the same compound, the MIC (Mycolicibacterium vaccae [5]) was 0.47 µM (≈ 0.156 µg/mL), the zone of inhibition at 5 µg/mL (Escherichia coli [16]) was 18 mm and the MIC (Bacillus subtilis [6]) was 0.03 µM (≈ 0.00994 µg/mL). For the same compound, the MIC (Pseudomonas aeruginosa [7]) was 0.47 µM (≈ 0.156 µg/mL), the zone of inhibition at 1.66 µg/mL (Pseudomonas aeruginosa [17]) was 24 mm and the MIC (Micrococcus luteus [8]) was 8 µM (≈ 2.65 µg/mL). For the same compound, the zone of inhibition at 1.66 µg/mL (Pseudomonas aeruginosa [18]) was 15 mm, the zone of inhibition at 5 µg/mL (Mycolicibacterium vaccae [19]) was 23 mm and the zone of inhibition at 1.66 µg/mL (Pseudomonas aeruginosa [20]) was 19 mm. For the same compound, the MIC (Pseudomonas aeruginosa [9]) was 0.24 µM (≈ 0.0795 µg/mL) and the zone of inhibition at 5 µg/mL (Micrococcus luteus [21]) was 0 mm.
For c1ccc(N2CCNCC2)cc1 [PHENYLPIPERAZINE], the Retention_time [10] was 8.5 min.
